Each block holds one compound with its values, some of them ahead of it. Activity calls are given as the source filed them. The calls are words filed in the database; no cut-off is given here.
Legend:
MCF7 [1] = experiment: Effect on actin level in human MCF7 cells at 1.5 times IC50 measured after 48 hrs by western blot analysis; type: cell-based; conditions: mcf7, 48 h
In short: (§1)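 Cells seeded in 6-well plates, 24 h at 37 °C, 5% CO2, then exposed 48 h to compound or 17-AAG in DMSO (1% final) or to vehicle. Lysed 2 h on ice in buffer with protease and phosphatase inhibitors, sonicated, protein measured by BCA. Equal protein run on SDS-PAGE, moved to PVDF, primary antibodies overnight at 4 °C, HRP secondary 1 h, ECL chemiluminescence.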

MDA-MB-468 [2] = experiment: Effect on actin level in human MDA-MB-468 cells at 1.5 times IC50 measured after 48 hrs by western blot analysis; type: cell-based; conditions: mda-mb-468, 48 h; in short: as §1
[3] = molecular target: T1, Heat shock protein HSP90 (Homo sapiens) (UniProt P07900+P08238); experiment: Inhibition of HSP90 in human MCF-7 cells assessed as ER-alpha protein degradation at 1.5 times IC50 measured after 48 hrs by western blot analysis
MDA-MB-468 [4] = experiment: Antiproliferative activity against human MDA-MB-468 cells measured after 48 hrs by MTT assay; type: functional, cell-based; conditions: MDA-MB-468, 48 h
In short: (§2)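 Cells grown in DMEM with 2 mM L-glutamine, penicillin/streptomycin and 5% FBS at 37 °C, 5% CO2; seeded 6000/well in 96-well plates, attached 24 h. Compounds added over a concentration range in DMSO (1% final), 48 h. MTT (2.5 mg/mL in PBS) added for 3.5 h, formazan dissolved in DMSO, OD 570 nm. Growth relative to 1% DMSO; IC50 from separate triplicate experiments.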

[5] = molecular target: T1, Heat shock protein HSP90 (Homo sapiens); experiment: Inhibition of HSP90 in human MCF7 cells assessed as ER-alpha protein degradation at 1.5 times IC50 measured after 48 hrs by western blot analysis; type: cell-based; in short: as §1
MDA-MB-468 [6] = experiment: Induction of apoptosis in human MDA-MB-468 cells at 2 uM measured after 48 hrs by Annexin V-FITC/propidium iodide staining-based flow cytometry; type: functional, cell-based
In short: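 Cells incubated 24 h at 37 °C, 5% CO2, then given compounds in DMSO (1% final) for 48 h. Floating and trypsinized adherent cells pooled, PBS-washed, stained with annexin V-FITC plus propidium iodide in binding buffer, 15 min on ice in the dark. Flow cytometry, ≥10 000 events per sample; annexin V-positive cells scored as apoptotic.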

[7] = molecular target: T1, Heat shock protein HSP90 (Homo sapiens); experiment: Inhibition of HSP90 in human MCF7 cells assessed as Raf-1 protein degradation at 1.5 times IC50 measured after 48 hrs by western blot analysis; type: cell-based; in short: as §1
MDA-MB-468 [8] = experiment: Effect on cell cycle distribution in human MDA-MB-468 cells assessed as accumulation at G2/M-phase at 2 uM measured after 48 hrs by propidium iodide staining-based flow cytometry; type: functional
In short: (§3)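 MDA-MB-468 seeded 40,000/well in 24-well plates, 24 h at 37 °C, 5% CO2, then treated 48 h with compounds in DMSO (1% final). Cells trypsinized, washed in PBS, fixed in 70% ethanol, rehydrated in PBS, stained with propidium iodide in PBS. Phase distribution (G1, S, G2/M, polyploid, subG1) read by flow cytometry.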

MCF7 [9] = experiment: Effect on HSP90 level in human MCF7 cells at 1.5 times IC50 measured after 48 hrs by western blot analysis; type: cell-based; conditions: mcf7, 48 h; in short: as §1
MCF7 [10] = experiment: Antiproliferative activity against human MCF7 cells measured after 48 hrs by MTT assay; type: functional, cell-based; conditions: MCF7, 48 h; in short: as §2
MDA-MB-468 [11] = experiment: Effect on HSP90 level in human MDA-MB-468 cells at 1.5 times IC50 measured after 48 hrs by western blot analysis; type: cell-based; conditions: mda-mb-468, 48 h; in short: as §1
[12] = molecular target: T1, Heat shock protein HSP90 (Homo sapiens); experiment: Inhibition of HSP90 in human MDA-MB-468 cells assessed as Raf-1 protein degradation at 1.5 times IC50 measured after 48 hrs by western blot analysis; type: cell-based; in short: as §1
MDA-MB-468 [13] = experiment: Induction of apoptosis in human MDA-MB-468 cells assessed as mortality at 10 uM measured after 48 hrs by Annexin V-FITC/propidium iodide staining-based flow cytometry; type: functional; conditions: MDA-MB-468, 48 h
In short: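 MDA-MB-468 cells seeded in wells, held 24 h at 37 °C in 5% CO2, then exposed to compound in DMSO (1% DMSO final) for 48 h. Floating and trypsinised adherent cells pooled, PBS-washed, stained with annexin V-FITC plus propidium iodide in binding buffer 15 min on ice in the dark. Flow cytometry, ≥10 000 events per sample; annexin V-positive cells scored apoptotic.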

MDA-MB-468 [14] = experiment: Effect on cell cycle in human MDA-MB-468 cells assessed as accumulation at subG1-phase at 10 uM measured after 48 hrs by propidium iodide staining-based FACS analysis; type: functional; in short: as §3
MDA-MB-468 [15] = experiment: Cell cycle arrest in human MDA-MB-468 cells at 10 uM measured after 48 hrs by propidium iodide staining-based FACS analysis; type: functional; in short: as §3
MCF7 [16] = experiment: Antiproliferative activity against human MCF7 cells measured after 5 days by MTS assay; type: functional, cell-based; conditions: MCF7, 120 h

inhibition [3]: Active
IC50 (MDA-MB-468 [4]): 1.96 µM
inhibition [5]: Active
inhibition [7]: Active
IC50 (MCF7 [10]): 4.85 µM
inhibition [12]: Active
Compound: Cn1c(=O)c(NC(=O)c2cccc(-c3ccccc3)c2)cc2cnc(NCCN3CCOCC3)cc21
Activity (MCF7 [1]): Non-toxic
Activity (MDA-MB-468 [2]): Non-toxic
Activity (MDA-MB-468 [6]): inactive
Activity (MDA-MB-468 [8]): Active
Activity (MCF7 [9]): Non-toxic
Activity (MDA-MB-468 [11]): Non-toxic

IC50 (MDA-MB-468 [4]): > 100 µM
IC50 (MCF7 [10]): > 100 µM
Compound: Cn1c(=O)c(NC(=O)/C=C/c2ccccc2)cc2cnc(NCCN3CCOCC3)cc21

IC50 (MDA-MB-468 [4]): 15.7 µM
IC50 (MCF7 [10]): 37.3 µM
Compound: COc1ccc(C(=O)Nc2cc3cnc(NCCN(C)C)cc3n(C)c2=O)cc1

IC50 (MDA-MB-468 [4]): 15.6 µM
IC50 (MCF7 [10]): 21.5 µM
Compound: COc1cc(C(=O)Nc2cc3cnc(NCCN(C)C)cc3n(C)c2=O)cc(OC)c1OC

Compound: COc1ccc(C(=O)Nc2cc3cnc(N4CCN(CCO)CC4)cc3n(C)c2=O)cc1
mortality at 10 µM (MDA-MB-468 [13]): 40%
Activity (MCF7 [1]): Non-toxic
Activity (MDA-MB-468 [2]): Non-toxic
inhibition [3]: Active
Activity (MDA-MB-468 [14]): Active
IC50 (MDA-MB-468 [4]): 10.5 µM
inhibition [5]: Active
inhibition [7]: Active
Activity (MDA-MB-468 [15]): inactive
Activity (MCF7 [9]): Non-toxic
IC50 (MCF7 [10]): 8.59 µM
Activity (MDA-MB-468 [11]): Non-toxic
inhibition [12]: Active

IC50 (MDA-MB-468 [4]): > 100 µM
IC50 (MCF7 [10]): > 100 µM
Compound: Cn1c(=O)c(NC(=O)c2ccccc2)cc2cnc(NCCN3CCOCC3)cc21

IC50 (MDA-MB-468 [4]): 338 µM
IC50 (MCF7 [10]): 293 µM
Compound: CO[C@@H]1[C@@H](OC(N)=O)[C@@H](O)[C@H](Oc2ccc3c(O)c(NC(=O)c4ccc(O)c(CC=C(C)C)c4)c(=O)oc3c2C)OC1(C)C [NOVOBIOCIN]

IC50 (MDA-MB-468 [4]): 1.57 µM
IC50 (MCF7 [16]): 0.005 µM
IC50 (MCF7 [10]): 0.029 µM
Compound: C=CCNC1=C2C[C@@H](C)C[C@H](OC)[C@H](O)[C@@H](C)/C=C(\C)[C@H](OC(N)=O)[C@@H](OC)/C=C\C=C(/C)C(=O)NC(=CC1=O)C2=O [TANESPIMYCIN]
Activity (MDA-MB-468 [8]): Active

IC50 (MDA-MB-468 [4]): > 100 µM
IC50 (MCF7 [10]): 4.47 µM
Compound: Cn1c(=O)c(NC(=O)c2ccncc2)cc2cnc(NCCN3CCOCC3)cc21

IC50 (MDA-MB-468 [4]): > 100 µM
IC50 (MCF7 [10]): > 100 µM
Compound: CC(=O)Nc1cc2cnc(NCCN(C)C)cc2n(C)c1=O

inhibition [3]: Active
IC50 (MDA-MB-468 [4]): 1.64 µM
inhibition [5]: Active
inhibition [7]: Active
IC50 (MCF7 [10]): 3.09 µM
inhibition [12]: Active
Compound: CN(C)CCNc1cc2c(cn1)cc(NC(=O)c1ccc(Cl)cc1)c(=O)n2C
Activity (MCF7 [1]): Non-toxic
Activity (MDA-MB-468 [2]): Non-toxic
Activity (MDA-MB-468 [6]): Active
Activity (MDA-MB-468 [8]): Active
Activity (MCF7 [9]): Non-toxic
Activity (MDA-MB-468 [11]): Non-toxic

IC50 (MDA-MB-468 [4]): > 100 µM
IC50 (MCF7 [10]): > 100 µM
Compound: CC(=O)Nc1cc2cnc(NCCN3CCOCC3)cc2n(C)c1=O

IC50 (MDA-MB-468 [4]): > 100 µM
IC50 (MCF7 [10]): 48.6 µM
Compound: COc1cc(C(=O)Nc2cc3cnc(NCCN4CCOCC4)cc3n(C)c2=O)cc(OC)c1OC

IC50 (MDA-MB-468 [4]): > 100 µM
IC50 (MCF7 [10]): 6.35 µM
Compound: Cn1c(=O)c(NC(=O)c2ccc(Cl)cc2)cc2cnc(NCCN3CCOCC3)cc21

From ChEMBL document CHEMBL3822361, “Novel 1,6-naphthyridin-2(1H)-ones as potential anticancer agents targeting Hsp90” (Eur J Med Chem, 2016)
